Calls of active or inactive are those of the source. How the calls were made is not given here.
Key:
HCT-116 [1] = assay: Cytostatic activity against human HCT116 cells after 72 hrs by MTT assay; assay type: functional, cell-based; conditions: HCT-116, 72 h
Summary of the method: (§1)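 IC50 is the concentration that cuts cell growth by 50%, read by quantitative metabolic MTT staining after a 3-day treatment. The resistant sublines were made by raising the concentration of the cytotoxic drug step by step. CEM-DNR-bulk (daunorubicin-selected) stably overexpresses mrp-1. K562-TAX (paclitaxel-selected) expresses only mdr-1. HCT116p53−/− carries null p53 alleles. BJ and MRC-5 are nonmalignant fibroblasts.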

Candida albicans = assay: Antifungal activity against Candida albicans after 48 hrs; assay type: functional, organism-based
CCRF-CEM [2] = assay: Cell cycle arrest in human CCRF-CEM cells assessed as accumulation at sub-G1 phase at IC50 after 24 hrs by propidium iodide staining-based flow cytometric analysis (reference value: 9.6%); assay type: functional
[3] = Cytostatic activity against human CEM-DNR-bulk cells after 72 hrs by MTT assay; assay type: functional, cell-based; summary of the method: as §1
[4] = test system: Staphylococcus haemolyticus; assay: Antibacterial activity against methicillin-resistant Staphylococcus haemolyticus A/16568 after 24 hrs; assay type: functional, organism-based
Hepatitis C virus [5] = assay: Antiviral activity against Hepatitis C virus subtype 2a infected in human HuH7 cells; assay type: functional, organism-based, Hepacivirus hominis; conditions: genotype 2a, Huh-7
Pseudomonas aeruginosa [6] = assay: Antibacterial activity against Pseudomonas aeruginosa CCM 3955 after 24 hrs; assay type: functional, organism-based
Staphylococcus aureus [7] = assay: Antibacterial activity against methicillin-resistant Staphylococcus aureus MRSA 4591 after 24 hrs; assay type: functional, organism-based
CCRF-CEM [8] = assay: Cell cycle arrest in human CCRF-CEM cells assessed as accumulation at G2/M phase at IC50 after 24 hrs by propidium iodide staining-based flow cytometric analysis (reference value: 14.2%); assay type: functional
[9] = Cytotoxicity against human HuH7 cells infected with Hepatitis C virus subtype 2a; assay type: cell-based, Huh-7
Hepatitis C virus [10] = assay: Antiviral activity against Hepatitis C virus subtype 1b infected in human HuH7 cells; assay type: functional, organism-based, Hepacivirus hominis; conditions: genotype 1b, Huh-7
K562 [11] = assay: Cytostatic activity against paclitaxel-resistant human K562 cells after 72 hrs by MTT assay; assay type: functional, cell-based; conditions: K562, 72 h; summary of the method: as §1
CCRF-CEM [12] = assay: Mitotic arrest in human CCRF-CEM cells assessed as pH3Ser10-positive cells at IC50 after 24 hrs by propidium iodide staining-based flow cytometric analysis (reference value: 1.4%); assay type: functional
Escherichia coli [13] = assay: Antibacterial activity against Escherichia coli CCM 3954 after 24 hrs; assay type: functional, organism-based
BJ = assay: Cytostatic activity against human BJ cells after 72 hrs by MTT assay; assay type: ADME, cell-based; summary of the method: as §1
HepG2 = assay: Antiproliferative activity against human HepG2 cells after 72 hrs by XTT assay; assay type: functional, cell-based; conditions: HepG2, 72 h
[14] = Cytotoxicity against human HuH7 cells infected with Hepatitis C virus subtype 1b; assay type: cell-based, Huh-7
CCRF-CEM [15] = assay: Inhibition of RNA synthesis in human CCRF-CEM cells assessed as BrU-positive cells at IC50 after 24 hrs by propidium iodide staining-based flow cytometric analysis (reference value: 43.3%); assay type: functional; set-up: scale not given: the % may be the effect or the level left
Candida parapsilosis = assay: Antifungal activity against Candida parapsilosis after 48 hrs; assay type: functional, organism-based
Candida tropicalis = assay: Antifungal activity against Candida tropicalis after 48 hrs; assay type: functional, organism-based
Staphylococcus aureus [16] = assay: Antibacterial activity against Staphylococcus aureus CCM 3953 after 24 hrs; assay type: functional, organism-based
K562 [17] = assay: Cytostatic activity against human K562 cells after 72 hrs by MTT assay; assay type: functional, cell-based; conditions: K562, 72 h; summary of the method: as §1
A549 = assay: Cytostatic activity against human A549 cells after 72 hrs by MTT assay; assay type: functional, cell-based; conditions: A549, 72 h; summary of the method: as §1
HL-60 = assay: Antiproliferative activity against human HL60 cells after 72 hrs by XTT assay; assay type: functional, cell-based; conditions: HL-60, 72 h
Summary of the method: (§2)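 Antiproliferative test on HL-60 promyelocytic leukemia and HeLa S3 cervical carcinoma cells growing in liquid suspension.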

Escherichia coli [18] = assay: Antibacterial activity against multi-resistant Escherichia coli C/16702 after 24 hrs; assay type: functional, organism-based
Pseudomonas aeruginosa [19] = assay: Antibacterial activity against multi-resistant Pseudomonas aeruginosa A/16575 after 24 hrs; assay type: functional, organism-based
CCRF-CEM [20] = assay: Cytostatic activity against human CCRF-CEM cells after 72 hrs by MTT assay; assay type: functional, cell-based; summary of the method: as §1
MRC5 = assay: Cytostatic activity against human MRC5 cells after 72 hrs by MTT assay; assay type: ADME, cell-based; conditions: MRC5, 72 h; summary of the method: as §1
HCT-116 [21] = assay: Cytostatic activity against p53-deficient human HCT116 cells after 72 hrs by MTT assay; assay type: functional, cell-based; conditions: HCT-116, 72 h; summary of the method: as §1
[22] = Antiproliferative activity against human HeLaS3 cells after 72 hrs by XTT assay; assay type: functional, cell-based; conditions: HeLa S3, 72 h; summary of the method: as §2
Enterococcus faecalis = assay: Antibacterial activity against Enterococcus faecalis CCM 4224 after 24 hrs; assay type: functional, organism-based
Pichia kudriavzevii = assay: Antifungal activity against Candida crusei after 48 hrs; assay type: functional, organism-based
CCRF-CEM [23] = assay: Cell cycle arrest in human CCRF-CEM cells assessed as accumulation at G1 phase at IC50 after 24 hrs by propidium iodide staining-based flow cytometric analysis (reference value: 41%); assay type: functional
CCRF-CEM [24] = assay: Inhibition of DNA synthesis in human CCRF-CEM cells assessed as BrdU-positive cells at IC50 after 24 hrs by propidium iodide staining-based flow cytometric analysis (reference value: 50.1%); assay type: functional; set-up: scale not given: the % may be the effect or the level left
CCRF-CEM [25] = assay: Cell cycle arrest in human CCRF-CEM cells assessed as accumulation at S phase at IC50 after 24 hrs by propidium iodide staining-based flow cytometric analysis (reference value: 44.8%); assay type: functional

SMILES	IC50 (HCT-116 [1]) [nM]	Activity (Candida albicans)	IC50 [3] [nM]	Activity [4]	EC50 (Hepatitis C virus [5]) [nM]	Activity (Pseudomonas aeruginosa [6])	Activity (Staphylococcus aureus [7])	CC50 [9] [nM]	EC50 (Hepatitis C virus [10]) [nM]	IC50 (K562 [11]) [nM]	Activity (CCRF-CEM [12]) [%]	Activity (Escherichia coli [13])	IC50 (BJ) [nM]	CC50 [14] [nM]	Activity (CCRF-CEM [15]) [%]	Activity (Candida parapsilosis)	Activity (Candida tropicalis)	Activity (Staphylococcus aureus [16])	IC50 (K562 [17]) [nM]	IC50 (A549) [nM]	further results
COc1ncnc2c1c(-c1cccs1)cn2[C@@H]1O[C@H](CO)[C@@H](O)[C@H]1O	80	inactive	12100	inactive	> 44000	inactive	inactive	> 44000	1080	6200	1.1	inactive	62800	> 44000	0.1	inactive	inactive	inactive	70	4850	Activity (CCRF-CEM [2]): 7.5%; Activity (CCRF-CEM [8]): 9.8%; IC50 (HepG2): 13900 nM; IC50 (HL-60): 80 nM; Activity (Escherichia coli [18]): inactive; Activity (Pseudomonas aeruginosa [19]): inactive; IC50 (CCRF-CEM [20]): 90 nM; IC50 (MRC5): 43200 nM; IC50 (HCT-116 [21]): 440 nM; IC50 [22]: 1760 nM; Activity (Enterococcus faecalis): inactive; Activity (Pichia kudriavzevii): inactive
CN(C)c1ncnc2c1c(-c1ccco1)cn2[C@@H]1O[C@H](CO)[C@@H](O)[C@H]1O	250	inactive	3140	inactive	1350	inactive	inactive	> 44000	1490	1280	1.5	inactive	> 100000	> 44000	0.4	inactive	inactive	inactive	150	4600	Activity (CCRF-CEM [23]): 31%; IC50 (HepG2): > 15000 nM; IC50 (HL-60): 220 nM; Activity (Escherichia coli [18]): inactive; Activity (Pseudomonas aeruginosa [19]): inactive; IC50 (CCRF-CEM [20]): 2910 nM; IC50 (MRC5): > 100000 nM; IC50 (HCT-116 [21]): 320 nM; IC50 [22]: 1190 nM; Activity (Enterococcus faecalis): inactive; Activity (Pichia kudriavzevii): inactive
C#Cc1cn([C@@H]2O[C@H](CO)[C@@H](O)[C@H]2O)c2ncnc(N(C)C)c12	180	inactive	240	inactive	100	inactive	inactive	> 44000	70	260	1.3	inactive	410	> 44000	8.6	inactive	inactive	inactive	110	390	Activity (CCRF-CEM [2]): 8.9%; IC50 (HepG2): 1320 nM; IC50 (HL-60): 290 nM; Activity (Escherichia coli [18]): inactive; Activity (Pseudomonas aeruginosa [19]): inactive; IC50 (CCRF-CEM [20]): 90 nM; IC50 (MRC5): 36100 nM; IC50 (HCT-116 [21]): 290 nM; IC50 [22]: 810 nM; Activity (Enterococcus faecalis): inactive; Activity (Pichia kudriavzevii): inactive
Nc1ncnc2c1c(-c1cccs1)cn2[C@@H]1O[C@H](CO)[C@@H](O)[C@H]1O	10	inactive	170	inactive	> 44000	inactive	inactive	> 44000	> 44000	20	1.4	inactive	65600	> 44000	15.2	inactive	inactive	inactive	30	40	Activity (CCRF-CEM [2]): 18.6%; Activity (CCRF-CEM [8]): 10.1%; Activity (CCRF-CEM [23]): 50.6%; Activity (CCRF-CEM [24]): 52.4%; Activity (CCRF-CEM [25]): 39.2%; Activity (Escherichia coli [18]): inactive; Activity (Pseudomonas aeruginosa [19]): inactive; IC50 (CCRF-CEM [20]): 20 nM; IC50 (MRC5): 39400 nM; IC50 [22]: 20 nM; Activity (Enterococcus faecalis): inactive; Activity (Pichia kudriavzevii): inactive
